Series [1] in a line: Turnover in rat liver microsomes. It is filed as ADME, Microsome. The method in brief:
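Rat liver microsomes (0.331 mg/mL protein) with 10 µM compound, 1 mM UDP-GA and 1 mM NADPH in KH2PO4 buffer, pH 7.4, at 37 °C. Sampled at 0-30 min (n = 3), stopped with MeCN. Rate was taken from parent disappearance by LC-MS.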
(In general: Microsomes from liver hold many membrane-bound enzymes, among them those of drug oxidation.)

For a further series, the target named is Glucagon receptor (Homo sapiens, UniProt P47871). The series is described as follows: In vitro binding affinity for recombinant human glucagon receptor (hGGR) in BHK cells. It is filed as cell-based. Summed up:
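Membranes (4 µg) from BHK cells expressing the cloned human glucagon receptor. Compounds were diluted in DMSO, and a glucagon standard curve was run. IC50 given as mean ± SD, n = 3.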

Glucagon receptor, sequence (P47871 whole entry): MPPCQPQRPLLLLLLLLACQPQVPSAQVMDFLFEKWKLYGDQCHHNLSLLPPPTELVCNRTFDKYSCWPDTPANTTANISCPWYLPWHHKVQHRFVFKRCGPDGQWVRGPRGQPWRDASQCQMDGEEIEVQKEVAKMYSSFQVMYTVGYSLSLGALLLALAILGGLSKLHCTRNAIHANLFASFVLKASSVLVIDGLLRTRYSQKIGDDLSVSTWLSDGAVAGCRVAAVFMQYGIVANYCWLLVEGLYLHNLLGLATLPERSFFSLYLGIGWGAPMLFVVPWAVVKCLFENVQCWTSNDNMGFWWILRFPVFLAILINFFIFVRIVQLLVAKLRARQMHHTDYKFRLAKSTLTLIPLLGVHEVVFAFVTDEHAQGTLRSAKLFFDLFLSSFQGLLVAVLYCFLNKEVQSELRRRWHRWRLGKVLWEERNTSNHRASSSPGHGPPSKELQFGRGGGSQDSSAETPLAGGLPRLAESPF

Take `O=C(N/N=C/c1ccc(OCCNCCc2ccc(Br)cc2)c2ccccc12)c1ccc(O)c(Cl)c1`: the Metabolism in series [1] is 250 pmol/min/mg. The IC50 on Glucagon receptor was determined as 19.7 nM.
For `COc1cc(/C=N/NC(=O)c2ccc(O)c(Cl)c2)cc(Cl)c1OCCN1CCc2ccccc2C1`, the concentration for half-maximal inhibition (IC50) on Glucagon receptor stood at 485 nM.
In the case of `CCC1CCCCN1C(=O)Cc1ccc(/C=N/NC(=O)c2ccc(O)c(Cl)c2)c2ccccc12` (stereo unspecified), the Metabolism in series [1] worked out at 279 pmol/min/mg. The IC50 on Glucagon receptor worked out at 7.4 nM.
The molecule `O=C(N/N=C/c1ccc(CC(=O)N2CCN(Cc3ccc(Cl)cc3)CC2)c2ccccc12)c1ccc(O)c(Cl)c1` displayed a Metabolism in series [1] of 101 pmol/min/mg. In addition, the IC50 at Glucagon receptor turned out to be 4.6 nM.
Regarding `CN(C)CCN(Cc1ccccc1)C(=O)Cc1ccc(/C=N/NC(=O)c2ccc(O)c(C#N)c2)c2ccccc12`, the Metabolism in series [1] was determined as 240 pmol/min/mg. Further, the IC50 at Glucagon receptor came out at 10.4 nM.
Taken in the same sequence, the figures for `N#Cc1cc(C(=O)N/N=C/c2cn(C(=O)CC3CCCC3)c3ccccc23)ccc1O` were 136 pmol/min/mg and 6.4 nM.
As for `O=C(N/N=C/c1ccc(OCC(=O)N2CCC(O)(c3ccc(Br)cc3)CC2)c2ccccc12)c1ccc(O)c(Cl)c1`, at Glucagon receptor, the IC50 was 11.4 nM.
As for `COc1cc(NC(=O)CCc2ccc(C(F)(F)F)cc2)ccc1/C=N/NC(=O)c1ccc(O)c(Cl)c1`, the IC50 at Glucagon receptor stood at 33.5 nM.
Molecule `O=C(N/N=C/c1ccc(C(=O)N2CCN(Cc3ccc(Cl)cc3)CC2)c2ccccc12)c1ccc(O)c(Cl)c1` displayed a Metabolism in series [1] of 77 pmol/min/mg. Also, the IC50 on Glucagon receptor is 11.3 nM.
On the same counts, the results for `N#Cc1cc(C(=O)N/N=C/c2ccc(C(=O)N3CCN(Cc4ccc(Cl)cc4)CC3)c3ccccc23)ccc1O` are 53 pmol/min/mg and 4.9 nM.
Taken in the same sequence, the figures for `CCN(CC)C(=O)c1ccc(/C=N/NC(=O)c2ccc(O)c(Cl)c2)c2ccccc12` were 124 pmol/min/mg and 35.4 nM.
As for `O=C(N/N=C/c1cn(Cc2ccccc2)c2ccccc12)c1ccc(O)c(Cl)c1`, the IC50 at Glucagon receptor was found to be 615 nM.
With `O=C(N/N=C/c1cccc2c1ccn2Cc1ccc(Cl)c(Cl)c1)c1ccc(O)c(Cl)c1`, the Metabolism in series [1] came to 190 pmol/min/mg. For the same molecule, at Glucagon receptor, the IC50 was determined as 27.5 nM.
Taken in the same sequence, the figures for `COc1cc(NC(=O)CSc2ccc(OC(F)(F)F)cc2)ccc1/C=N/NC(=O)c1ccc(O)c(Cl)c1` were 23 pmol/min/mg and 14.5 nM.
On the same counts, the results for `CN1CCN(C(=O)Cc2ccc(/C=N/NC(=O)c3ccc(O)c(Cl)c3)c3ccccc23)CC1` are 283 pmol/min/mg and 268 nM.
`N#Cc1cc(C(=O)N/N=C/c2cccc3c2ccn3Cc2ccc(C(F)(F)F)cc2)ccc1O`: in series [1], the Metabolism was 59 pmol/min/mg. At Glucagon receptor, the IC50 was 22.3 nM.
In series [1], `CC(C)(C)C(=O)Nc1ccc(/C=N/NC(=O)c2ccc(O)c(Cl)c2)c2ccccc12` yielded a Metabolism of 45 pmol/min/mg. On Glucagon receptor, the IC50 came to 33 nM.
In the case of `CC(C)CS(=O)(=O)c1ccc(/C=N/NC(=O)c2ccc(O)c(Cl)c2)c2ccccc12`, the Metabolism in series [1] was found to be 110 pmol/min/mg. Also, the IC50 on Glucagon receptor came out at 181 nM.
Taken in the same sequence, the figures for `O=C(COc1ccc(/C=N/NC(=O)c2ccc(O)c(Cl)c2)c2ccccc12)NC1CCN(Cc2ccccc2)C1` (stereo unspecified) were 187 pmol/min/mg and 89.3 nM.
Taken in the same sequence, the figures for `N#Cc1cc(C(=O)N/N=C/c2ccc(N(C(=O)C3CCCC3)C(=O)C3CCCC3)c3ccccc23)ccc1O` were 250 pmol/min/mg and 2.8 nM.
Taken in the same sequence, the figures for `CC(C)c1ccc(Cn2ccc3c(/C=N/NC(=O)c4ccc(O)c(Cl)c4)cccc32)cc1` were 48 pmol/min/mg and 23 nM.
In the case of `O=C(N/N=C/c1ccc(OCCNCc2ccc(Cl)c(Cl)c2)c2ccccc12)c1ccc(O)c(Cl)c1`, the IC50 at Glucagon receptor stood at 14.7 nM.
As for `O=C(N/N=C/c1cccc2c(OCc3ccc(OC(F)(F)F)cc3)cccc12)c1ccc(O)c(Cl)c1`, the IC50 on Glucagon receptor came out at 12.9 nM.
On to `Cc1cc(C)c(Cn2ccc3c(/C=N/NC(=O)c4ccc(O)c(Cl)c4)cccc32)c(C)c1`, for which, at Glucagon receptor, the IC50 turned out to be 5.8 nM.
Turning to `N#Cc1cc(C(=O)N/N=C/c2ccc(OCC(=O)N3CC=C(c4ccc(Br)cc4)CC3)c3ccccc23)ccc1O`, the Metabolism in series [1] is 50 pmol/min/mg. Further, at Glucagon receptor, the IC50 amounted to 6.1 nM.
`COc1ccc2oc(C(=O)Nc3ccc(/C=N/NC(=O)c4ccc(O)c(Cl)c4)c(OC)c3)cc2c1` had a Metabolism in series [1] of 31 pmol/min/mg. Also, the IC50 at Glucagon receptor was 90.6 nM.
Taken in the same sequence, the figures for `COc1cc(/C=N/NC(=O)c2ccc(O)c(Cl)c2)ccc1NC(=O)Cc1csc2ccccc12` were 74 pmol/min/mg and 63.2 nM.
Regarding `O=C(N/N=C/c1ccc(CS(=O)(=O)C2CCCC2)c2ccccc12)c1ccc(O)c(Cl)c1`, the half-inhibitory concentration (IC50) on Glucagon receptor is 221 nM.
The molecule `CC1CCCCN1C(=O)Cc1ccc(/C=N/NC(=O)c2ccc(O)c(Cl)c2)c2ccccc12` (stereo unspecified) registered a Metabolism in series [1] of 267 pmol/min/mg. Further, the IC50 at Glucagon receptor was 8.3 nM.
On the same counts, the results for `CN(C)c1ccc(C(=O)n2cc(/C=N/NC(=O)c3ccc(O)c(C#N)c3)c3ccccc32)cc1` are 606 pmol/min/mg and 19.1 nM.
In series [1], `COc1cc(OCCN2CCc3ccccc3C2)ccc1/C=N/NC(=O)c1ccc(O)c(Cl)c1` yielded a Metabolism of 322 pmol/min/mg. At Glucagon receptor, the IC50 was 120 nM.
For `NC(=O)[C@H](Cc1ccccc1)NCc1ccc(/C=N/NC(=O)c2ccc(O)c(Cl)c2)c2ccccc12`, the Metabolism in series [1] worked out at 178 pmol/min/mg. The IC50 on Glucagon receptor was 61.8 nM.
On the same counts, the results for `O=C(N/N=C/c1ccc(CO)c2ccccc12)c1ccc(O)c(Cl)c1` are 75 pmol/min/mg and 41.1 nM.
On the same counts, the results for `O=C(N/N=C/c1ccc(C(=O)NCCc2ccc(Cl)cc2)c2ccccc12)c1ccc(O)c(Cl)c1` are 32 pmol/min/mg and 5.9 nM.
For the molecule `O=C(N/N=C/c1ccc(CS(=O)(=O)Cc2ccc(OC(F)(F)F)cc2)c2ccccc12)c1ccc(O)c(Cl)c1`, the Metabolism in series [1] is 14 pmol/min/mg. In addition, on Glucagon receptor, the IC50 amounted to 6.8 nM.
`COc1cc(NC(=O)CCc2ccc(C(F)(F)F)cc2)ccc1/C=N/NC(=O)c1ccc(O)c(Cl)c1.O`: in series [1], the Metabolism came out at 107 pmol/min/mg. For the same molecule, the IC50 at Glucagon receptor came out at 21.2 nM.
In turn, `CC(C)S(=O)(=O)Cc1ccc(/C=N/NC(=O)c2ccc(O)c(C#N)c2)c2ccccc12` showed a Metabolism in series [1] of 31 pmol/min/mg. The IC50 at Glucagon receptor was determined as 163 nM.
On the same counts, the results for `CCN(CC)C(=O)Cc1ccc(/C=N/NC(=O)c2ccc(O)c(C#N)c2)c2ccccc12` are 130 pmol/min/mg and 16.5 nM.
On the same counts, the results for `O=C(N/N=C/c1ccc(OCC(=O)N2CC=C(c3ccc(Br)cc3)CC2)c2ccccc12)c1ccc(O)c(Cl)c1` are 44 pmol/min/mg and 6.6 nM.
As to `O=C(N/N=C/c1ccc2c(ccn2Cc2ccc(OC(F)(F)F)cc2)c1)c1ccc(O)c(Cl)c1`, the IC50 at Glucagon receptor came to 286 nM.
In turn, `O=C(N/N=C/c1ccc(OCCNCc2ccc(OC(F)(F)F)cc2)c2ccccc12)c1ccc(O)c(Cl)c1` showed a Metabolism in series [1] of 167 pmol/min/mg. Moreover, the IC50 at Glucagon receptor amounted to 27.7 nM.
In the case of `O=C(COc1ccc(/C=N/NC(=O)c2ccc(O)c(Cl)c2)c2ccccc12)Nc1ccc(Cl)cc1`, the IC50 at Glucagon receptor was 51.7 nM.
Take `N#Cc1cc(C(=O)N/N=C/c2ccc(CO)c3ccccc23)ccc1O`: the Metabolism in series [1] came to 37 pmol/min/mg. On Glucagon receptor, the IC50 was 29.8 nM.
Consider `O=C(N/N=C/c1ccc(O)c2ccccc12)c1ccc(O)c(Cl)c1`, for which the IC50 at Glucagon receptor was found to be 203 nM.
On the same count and under the same terms, next, `COc1cc(NC(=O)Cc2ccc(Cl)cc2)ccc1/C=N/NC(=O)c1ccc(O)c(C#N)c1`: 28.7 nM.
The molecule `CCN(CC)C(=O)COc1ccc(/C=N/NC(=O)c2ccc(O)c(Cl)c2)c2ccccc12` registered a Metabolism in series [1] of 302 pmol/min/mg. Moreover, at Glucagon receptor, the IC50 was found to be 49.7 nM.
On the same counts, the results for `O=C(N/N=C/c1ccc(CC(=O)N2CCN(c3ccc(F)cc3)CC2)c2ccccc12)c1ccc(O)c(Cl)c1` are 160 pmol/min/mg and 12.3 nM.
Taken in the same sequence, the figures for `CCN(CC)C(=O)Cn1ccc2c(/C=N/NC(=O)c3ccc(O)c(Cl)c3)cccc21` were 165 pmol/min/mg and 2540 nM.
In series [1], `O=C(N/N=C/c1ccc(CN2CCN(Cc3ccc(Cl)cc3)CC2)c2ccccc12)c1ccc(O)c(Cl)c1` registered a Metabolism of 51 pmol/min/mg. Further, the IC50 at Glucagon receptor was 96.7 nM.
Take `O=C(N/N=C/c1ccc(N(C(=O)C2CCCC2)C(=O)C2CCCC2)c2ccccc12)c1ccc(O)c(Cl)c1`: the IC50 on Glucagon receptor was determined as 3.4 nM.
Turning to `COc1cc(NC(=O)CCc2ccc(C(F)(F)F)cc2)ccc1/C=N/NC(=O)c1ccc(O)c(C#N)c1`, at Glucagon receptor, the IC50 came to 15.7 nM.
In series [1], `O=C(N/N=C/c1ccc(CO)c2ccccc12)c1ccc(O)c(F)c1` displayed a Metabolism of 89 pmol/min/mg. Further, the IC50 on Glucagon receptor stood at 29.4 nM.
For `CN(C)CCN(Cc1ccccc1)C(=O)Cc1ccc(/C=N/NC(=O)c2ccc(O)c(Cl)c2)c2ccccc12`, the IC50 on Glucagon receptor is 6.2 nM.
In the case of `O=C(N/N=C/c1ccc(CC(=O)N2CCN(c3ccccc3F)CC2)c2ccccc12)c1ccc(O)c(Cl)c1`, in series [1], the Metabolism was found to be 178 pmol/min/mg. In addition, the IC50 on Glucagon receptor came to 7.9 nM.
For `O=C(N/N=C/c1cccc2c1ccn2Cc1ccc(C(F)(F)F)cc1)c1ccc(O)c(Cl)c1`, in series [1], the Metabolism worked out at 116 pmol/min/mg. The half-inhibitory concentration (IC50) at Glucagon receptor was found to be 33.8 nM.
Taken in the same sequence, the figures for `CC(C)S(=O)(=O)c1ccc(/C=N/NC(=O)c2ccc(O)c(Cl)c2)c2ccccc12` were 110 pmol/min/mg and 357 nM.
For `O=C(N/N=C/c1cn(Cc2ccc(OC(F)F)cc2)c2ccccc12)c1ccc(O)c(Cl)c1`, the IC50 on Glucagon receptor was 305 nM.
With `COc1cc(OCCNCc2ccc(C(F)(F)F)cc2)ccc1/C=N/NC(=O)c1ccc(O)c(Cl)c1`, the IC50 on Glucagon receptor worked out at 133 nM.
In turn, `O=C(N/N=C/c1ccc(OCC(=O)N2CCc3ccccc3C2)c2ccccc12)c1ccc(O)c(Cl)c1` gave a Metabolism in series [1] of 254 pmol/min/mg. For the same molecule, the IC50 on Glucagon receptor stood at 13.8 nM.
As to `COc1cc(NC(=O)Cc2cccc(C(F)(F)F)c2)ccc1/C=N/NC(=O)c1ccc(O)c(C#N)c1`, the Metabolism in series [1] amounted to 51 pmol/min/mg. Besides, on Glucagon receptor, the IC50 stood at 47.8 nM.
`COCc1ccc(/C=N/NC(=O)c2ccc(O)c(Cl)c2)c2ccccc12`: the IC50 on Glucagon receptor was found to be 75.5 nM.
As to `O=C(N/N=C/c1cccc2c1ccn2Cc1ccc(OC(F)(F)F)cc1)c1ccc(O)c(Cl)c1`, at Glucagon receptor, the IC50 came to 22.9 nM.
Still for that read-out and setting: next, `CN(C)CCN(C)C(=O)Cc1ccc(/C=N/NC(=O)c2ccc(O)c(Cl)c2)c2ccccc12`: 441 nM.

What is called IC50 is the concentration that inhibits the measured activity by half.

For the origin of these results see ChEMBL document CHEMBL1135694, “Optimization of alkylidene hydrazide based human glucagon receptor antagonists. Discovery of the highly potent and orally available 3-cyano-4-hydroxybenzoic acid [1-(2,3,5,6-tetramethylbenzyl)-1H-indol-4-ylmethylene]hydrazide” (J Med Chem, 2002).
